The results in this text go back to ChEMBL document CHEMBL3244336, “Antitumor agents. 1. 1,4-Bis[(aminoalkyl)amino]-9,10-anthracenediones” (J Med Chem, 1979).

The subject of series [1] is B16. Nature of the series: Antitumor activity against mouse B16 cells allografted in BDF1 mouse assessed as increase of median life span at 100 mg/kg, ip on day 1 to 9 measured up to 80 days relative to control. It counts as functional. To be noted: route intraperitoneal. A digest of the protocol:
(§1)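 BDF1 mice implanted ip with a homogenate from 0.05 g of B16 tumor. Test agent given ip on days 1-9. Deaths recorded for 80 days. Result is % increase in median life span over untreated controls. "Cures" are survivors/total at 80 days.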

The test system of series [2] is P388. Nature of the series: Antitumor activity against mouse P388 cells allografted in mouse assessed as increase of median life span at 200 mg/kg, ip on day 1, 5 and 9 measured up to 60 days relative to control. It is filed as functional. The settings on record: route intraperitoneal. In a few lines:
(§2)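 BDF1 or CDF1 mice inoculated ip with ascitic P388 leukemia cells. Dosing ip on days 1, 5 and 9. Deaths recorded for 60 days; % increase in median life span over controls. "Cures" are survivors/total at 60 days.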

For series [3], the system named is B16. The series is described as follows: Antitumor activity against mouse B16 cells allografted in BDF1 mouse assessed as increase of median life span at 200 mg/kg, ip on day […] measured up to 80 days relative to control. It counts as functional. To be noted: route intraperitoneal.
Series [4] concerns P388. Nature of the series: Antitumor activity against mouse P388 cells allografted in ip dosed mouse assessed as dose providing 40% increase in life span administered as once each 4 days for 3 total injection. It counts as functional. In a few lines: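 P388 tumor-bearing mice dosed ip, either once as a single dose or once every 4 days for three injections. It was read from regression lines of log dose-response data.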

Series [5] has as its system L5178Y. Nature of the series: Ratio of adriamycin to compound for inhibition of DNA synthesis in mouse L5178Y cells. It counts as functional.
The test system of series [6] is B16. The series is described as follows: Antitumor activity against mouse B16 cells allografted in BDF1 mouse assessed as increase of median life span at 0.8 mg/kg, ip on day 1 to 9 measured up to 80 days relative to control. It counts as functional. To be noted: route intraperitoneal. In a few lines: as §1
Series [7] has as its system P388. The series is described as follows: Antitumor activity against mouse P388 cells allografted in mouse assessed as increase of median life span at 1.6 mg/kg, ip on day 1, 5 and 9 measured up to 60 days relative to control. It is filed as functional. To be noted: route intraperitoneal. In a few lines: as §2
Series [8] can be described thus: Therapeutic index, ratio of MTD for mouse P388 cells allografted ip dosed mouse to MED for mouse P388 cells allografted in ip dosed mouse administered as once each 4 days for 3 total injection. To be noted: in vivo, read-out: TI. It counts as organism-based. In a few lines: (§3)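 Therapeutic index is MTD/MED for ip dosing, either single or once every 4 days ×3. MTD is the 10% lethal dose in normal mice over 21 days. MED is the dose giving a 40% life-span increase in P388-bearing mice. Both come from log dose-response regression lines.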

Series [9] can be described thus: Toxicity in […] assessed as maximum tolerated dose administered as single dose. It is filed as organism-based, P388. The settings on record: mouse, in vivo, ip.
Series [10] concerns L5178Y. The series is described as follows: Ratio of adriamycin to compound for inhibition of RNA synthesis in mouse L5178Y cells. It is filed as functional.
In series [11] the test system is P388. The series is described as follows: Antitumor activity against mouse P388 cells allografted in ip dosed mouse assessed as minimum effective dose administered as single dose. It is filed as functional. The settings on record: read-out: MED. In a few lines:
(§4)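 Drug given ip to P388 tumor-bearing mice, either once as a single dose or once each 4 days for three injections. Minimum effective dose defined as the dose giving 40% increase in life span over control, read from regression lines of log dose-response data.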

The nature of series [12]: Therapeutic index, ratio of MTD for mouse P388 cells allografted ip dosed mouse to MED for mouse P388 cells allografted in ip dosed mouse administered as single dose. It is filed as organism-based. To be noted: in vivo, read-out: TI. In a few lines:
as §3

For series [13], the system named is P388. The series is described as follows: Antitumor activity against mouse P388 cells allografted in ip dosed mouse assessed as minimum effective dose administered as once each 4 days for 3 total injection. It is filed as functional. The settings on record: 96 h, read-out: MED. In a few lines: as §4
Series [14] can be described thus: Toxicity in […] assessed as maximum tolerated dose administered as once each 4 days for 3 total injection. It is filed as organism-based, P388. To be noted: mouse, in vivo, ip.

The structures appear in SMILES notation.

Broadly, the ILS is the gain in survival time of treated over control animals, in per cent. For `O=C1c2c(O)ccc(O)c2C(=O)c2c(NCCNCCN3CCOCC3)ccc(NCCNCCN3CCOCC3)c21`, in series [1], the ILS at 100 mg/kg was found to be 233%. In addition, the ILS at 200 mg/kg in series [2] came to 136%.

Consider `O=C1c2c(O)ccc(O)c2C(=O)c2c(NCCN(CCO)CCO)ccc(NCCN(CCO)CCO)c21`, for which the ILS at 200 mg/kg in series [3] stood at 212%; in series [2], 306%.

By MTD is commonly meant the highest dose tested that stayed within the study's limit of toxicity. In the case of `Cl.Cl.O=C1c2c(O)ccc(O)c2C(=O)c2c(NCCNCCO)ccc(NCCNCCO)c21` [MITOXANTRONE HYDROCHLORIDE], the Activity in series [4] is 300 mg/kg. The Ratio is on record as 4 in series [5] and 7 in series [10]. In addition, the ILS at 0.8 mg/kg in [6] was > 272%. Besides, the ILS at 1.6 mg/kg in series [7] was > 500%. Besides, the selectivity ratio at 96 h in series [8] amounted to 148. In addition, the MTD in series [9] turned out to be 4.2 mg/kg. Also, the minimal effective dose in series [11] turned out to be 0.15 mg/kg; in [13] it was 0.023 mg/kg. Moreover, the selectivity ratio in series [12] stood at 28. For the same compound, the MTD at 96 h in series [14] came to 3.4 mg/kg.
